Assay [1] deals with PC-3. The assay can be described thus: Cytotoxicity against human PC3 cells assessed as reduction in cell viability after 72 hrs by MTT assay. It is filed as functional, cell-based. The conditions noted are these: PC-3, 72 h. The essentials: (§1)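 MTT viability assay. Cancer lines grown in RPMI 1640 and L929 fibroblasts in DMEM, each with 10% FBS, 2 mM glutamine, penicillin/streptomycin, 37 °C, 5% CO2. PBMC were taken from healthy donors by density-gradient centrifugation, kept in RPMI with 20% FBS and stimulated with 2% phytohemagglutinin. Cells were exposed 72 h (0.01–27.32 µM). MTT 0.5 mg/mL for 3 h, absorbance read at 550 nm. IC50 with 95% CI from nonlinear regression; triplicate, ≥3 independent experiments.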
(In general: Formazan colour is commonly taken as a measure of viable cells.)

Assay [2] relates to HCT-116. The assay can be described thus: Cytotoxicity against human HCT116 cells assessed as reduction in cell viability after 72 hrs by MTT assay. In kind it is functional, cell-based. Conditions: HCT-116, 72 h. The essentials:
as §1

In assay [3] the test system is HL-60. The assay can be described thus: Cytotoxicity against human HL60 cells assessed as reduction in cell viability after 72 hrs by MTT assay. In kind it is functional, cell-based. The conditions noted are these: HL-60, 72 h. The essentials: as §1
Assay [4] relates to SF-295. The assay can be described thus: Cytotoxicity against human SF295 cells assessed as reduction in cell viability after 72 hrs by MTT assay. The conditions noted are these: SF-295, 72 h.
The subject of assay [5] is NCI-H460. The assay can be described thus: Cytotoxicity against human NCI-H460 cells assessed as reduction in cell viability after 72 hrs by MTT assay. Conditions: NCI-H460, 72 h.
Assay [6] has as its system L929. The assay can be described thus: Cytotoxicity against mouse L929 cells assessed as reduction in cell viability after 72 hrs by MTT assay. The conditions noted are these: L929, 72 h. In kind it is cell-based. Summed up: as §1
In assay [7] the test system is PBMC. The assay can be described thus: Cytotoxicity against human PBMC cells assessed as reduction in cell viability after 72 hrs by MTT assay.

Where only a bound is given, the exact number is not on record here.

As usually defined, the IC50 is the midpoint of a concentration-inhibition curve.

As for `COc1ccc(-c2cn(-c3ccc(OC)cc3)c3c2C(=O)c2ccccc2C3=O)cc1`, the IC50 in assay [1], in assay [2], in assay [3], in assay [4], in assay [5] and in assay [6] was above 12.2 µM each time. The half-inhibitory concentration (IC50) in assay [7] was above 12.2 µM.

Take `CCOC(=O)Cc1c(-c2cccs2)c2c(n1-c1ccccc1)C(=O)c1ccccc1C2=O`: the IC50 was above 11.3 µM in assay [1]; above 11.3 µM in assay [2]; 2.63 µM in assay [3]; above 11.3 µM in assay [4]; above 11.3 µM in assay [5]; above 11.3 µM in assay [6]. Moreover, the 50% inhibitory concentration (IC50) in assay [7] is above 11.3 µM.

On to `CCOC(=O)Cc1c(-c2ccc(Cl)cc2)c2c(n1-c1ccc(OC)cc1)C(=O)c1ccccc1C2=O`, for which the IC50 in assay [1], in assay [2], in assay [3], in assay [4], in assay [5] and in assay [6] was above 10 µM throughout. Further, in assay [7], the IC50 is above 10 µM.

In the case of `CCOC(=O)Cc1c(-c2ccc(C)cc2)c2c(n1-c1ccc(OC)cc1)C(=O)c1ccccc1C2=O`, the concentration for half-maximal inhibition (IC50) in assay [1] was above 10.4 µM; in assay [2], above 10.4 µM; in assay [3], 3.36 µM; in assay [4], above 10.4 µM; in assay [5], above 10.4 µM; in assay [6], above 10.4 µM. Moreover, the IC50 in assay [7] is above 10.4 µM.

In the case of `CCOC(=O)Cc1c(-c2cc(OC)c(OC)c(OC)c2)c2c(n1-c1cccc(Br)c1)C(=O)c1ccccc1C2=O`, the half-maximal inhibitory concentration (IC50) in assay [1], in assay [2], in assay [3], in assay [4], in assay [5] and in assay [6] was above 8.29 µM in each case. Besides, in assay [7], the concentration for half-maximal inhibition (IC50) was above 8.29 µM.

For `CCOC(=O)Cc1oc2c(c1/C=C/c1ccccc1)C(=O)c1ccccc1C2=O`, the IC50 in assay [1] is above 13 µM; in assay [2], above 13 µM; in assay [3] it was 10.7 µM; in assay [4], above 13 µM; in assay [5], above 13 µM; in assay [6] it was above 13 µM. Besides, in assay [7], the half-maximal inhibitory concentration (IC50) is above 13 µM.

`CCOC(=O)Cc1oc2c(c1-c1cccc3ccccc13)C(=O)c1ccccc1C2=O`: the IC50 is above 12.2 µM in assay [1]; above 12.2 µM in assay [2]; 6.69 µM in assay [3]; above 12.2 µM in assay [4]; above 12.2 µM in assay [5]; above 12.2 µM in assay [6]. The 50% inhibitory concentration (IC50) in assay [7] was above 12.2 µM.

On to `CCOC(=O)Cc1c(-c2ccco2)c2c(n1-c1ccccc1)C(=O)c1ccccc1C2=O`, for which the IC50 in assay [1], in assay [2], in assay [3], in assay [4], in assay [5] and in assay [6] was above 11.8 µM each time. The concentration for half-maximal inhibition (IC50) in assay [7] was above 11.8 µM.

Take `COc1ccc(-c2cn(-c3ccccc3)c3c2C(=O)c2ccccc2C3=O)cc1`: the IC50 in assay [1], in assay [2], in assay [3], in assay [4], in assay [5] and in assay [6] was above 13 µM throughout. The half-maximal inhibitory concentration (IC50) in assay [7] is above 13 µM.

For `CCOC(=O)Cc1oc2c(c1-c1ccccc1)C(=O)c1ccccc1C2=O`, the IC50 in assay [1] is above 13.9 µM; in assay [2], 12.5 µM; in assay [3], 8.38 µM; in assay [4] it was above 13.9 µM; in assay [5], 8.86 µM; in assay [6], above 13.9 µM. Moreover, in assay [7], the IC50 is above 13.9 µM.

On to `CCOC(=O)Cc1oc2c(c1-c1ccc(C)cc1)C(=O)c1ccccc1C2=O`, for which the concentration for half-maximal inhibition (IC50) in assay [1], in assay [2], in assay [3], in assay [4], in assay [5] and in assay [6] was above 13.4 µM each time. The IC50 in assay [7] is above 13.4 µM.

Values taken from ChEMBL document CHEMBL4152217, “Quinonoid compounds via reactions of lawsone and 2-aminonaphthoquinone with α-bromonitroalkenes and nitroallylic acetates: Structural diversity by C-ring modification and cytotoxic evaluation against cancer cells” (Eur J Med Chem, 2018).
